What was measured:
Mus musculus [1] = species: Mus musculus; experiment: Inhibition of hemoglobin hydrolysis in mice (Mus musculus) infected with Plasmodium berghei at 10 uM; type: functional
Falcipain 2 [2] = molecular target: T1, Falcipain 2 (Plasmodium falciparum, UniProt Q9N6S8); experiment: Inhibitory concentration against recombinant Falcipain-2
T1 sequence (Q9N6S8 whole entry): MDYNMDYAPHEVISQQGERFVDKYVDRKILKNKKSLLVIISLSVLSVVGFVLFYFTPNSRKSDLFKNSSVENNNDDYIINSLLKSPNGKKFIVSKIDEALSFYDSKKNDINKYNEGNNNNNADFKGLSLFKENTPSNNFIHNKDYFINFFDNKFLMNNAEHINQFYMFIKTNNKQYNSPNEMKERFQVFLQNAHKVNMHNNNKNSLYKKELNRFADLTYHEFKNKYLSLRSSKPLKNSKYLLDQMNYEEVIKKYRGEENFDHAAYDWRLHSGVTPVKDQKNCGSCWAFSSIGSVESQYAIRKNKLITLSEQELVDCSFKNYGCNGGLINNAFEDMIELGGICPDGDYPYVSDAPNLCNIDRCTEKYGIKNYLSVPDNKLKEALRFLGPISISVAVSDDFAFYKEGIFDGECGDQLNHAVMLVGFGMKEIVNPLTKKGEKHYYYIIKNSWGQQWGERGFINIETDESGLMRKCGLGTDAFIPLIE

Plasmodium falciparum [3] = experiment: Inhibitory concentration against Plasmodium falciparum in FACS; type: functional, organism-based
Method in brief: (§1)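 Chloroquine-resistant P. falciparum cultures were exposed to a range of compound concentrations for 48 h, starting at the ring stage. New ring forms were counted by FACS (flow cytometry), and parasitemia was compared with untreated controls to derive IC50.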

Mus musculus [4] = species: Mus musculus; experiment: Inhibition of hemoglobin hydrolysis in mice (Mus musculus) infected with Plasmodium berghei at 5 uM; type: functional
Falcipain 2 [5] = molecular target: T1, Falcipain 2; experiment: Inhibitory concentration against falcipain-2; No significant effect impaired solubility
Plasmodium falciparum [6] = experiment: Inhibitory concentration against Plasmodium falciparum; type: functional, organism-based; method in brief: as §1
Mus musculus [7] = species: Mus musculus; experiment: Inhibition of hemoglobin hydrolysis in mice (Mus musculus) infected with Plasmodium berghei at 100 uM; type: functional
[8] = molecular target: T2, Histidine-rich protein PFHRP-II (Plasmodium falciparum) (UniProt P05227); details: Plasmodium berghei; 100 uM
T2 sequence (whole entry): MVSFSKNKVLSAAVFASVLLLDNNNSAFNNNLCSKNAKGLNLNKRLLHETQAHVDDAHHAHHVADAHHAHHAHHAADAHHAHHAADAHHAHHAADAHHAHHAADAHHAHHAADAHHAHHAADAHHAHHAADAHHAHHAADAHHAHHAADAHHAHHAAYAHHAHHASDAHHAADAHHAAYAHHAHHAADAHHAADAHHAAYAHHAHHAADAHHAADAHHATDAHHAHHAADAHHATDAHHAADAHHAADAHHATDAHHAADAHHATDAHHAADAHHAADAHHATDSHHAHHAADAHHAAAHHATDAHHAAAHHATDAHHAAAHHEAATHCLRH

Row | SMILES | IC50 (Plasmodium falciparum [6]) | other results
1 | CC(=O)N[C@@H](CC(C)C)C(=O)N[C@@H](CC(C)C)C(=O)N[C@H](C=O)CCCNC(=N)N [LEUPEPTIN] |  | Inhibition (Mus musculus [1]): 87.02%; IC50 (Falcipain 2 [2]): 0.0058 µM; IC50 (Plasmodium falciparum [3]): 6.26 µM
2 | O=C(Nc1ccccc1)Nc1cccc(C(=O)/C=C/c2ccc(Br)cc2)c1 |  | Inhibition (Mus musculus [4]): 66.58%; IC50 (Falcipain 2 [5]): No significant effect; IC50 (Plasmodium falciparum [3]): 2.1 µM
3 | COc1ccc(NC(=O)Nc2ccc(C(=O)/C=C/c3ccc(Cl)cc3)cc2)cc1 | > 10 µM | 
4 | Cc1ccc(/C=C/C(=O)c2cccc(NC(=O)Nc3ccccc3)c2)cc1 |  | Inhibition (Mus musculus [4]): 74.93%; IC50 (Falcipain 2 [5]): No significant effect; IC50 (Plasmodium falciparum [3]): 2.74 µM
5 | COc1cccc(/C=C/C(=O)c2cccc(NC(=O)Nc3ccccc3)c2)c1OC | > 10 µM | 
6 | O=C(Nc1ccc(Cl)cc1)Nc1ccc(C(=O)/C=C/c2ccccc2)cc1 |  | IC50 (Falcipain 2 [2]): 3.8 µM; IC50 (Plasmodium falciparum [3]): 9 µM
7 | COc1ccc(NC(=O)Nc2ccc(C(=O)/C=C/c3ccc(OC)cc3OC)cc2)cc1 | > 10 µM | 
8 | COc1cc(/C=C/C(=O)c2ccc(NC(=O)Nc3ccccc3)cc2)cc(OC)c1OC | > 10 µM | 
9 | O=C(Nc1ccccc1)Nc1cccc(C(=O)/C=C/c2ccc(F)cc2F)c1 | > 10 µM | 
10 | O=C(Nc1ccc(Cl)cc1)Nc1ccc(C(=O)/C=C/c2ccc(Cl)cc2)cc1 |  | IC50 (Falcipain 2 [2]): 2.6 µM; IC50 (Plasmodium falciparum [3]): 10 µM
11 | CN(C)c1ccc(/C=C/C(=O)c2cccc(NC(=O)Nc3ccccc3)c2)cc1 | > 10 µM | 
12 | O=C(Nc1ccccc1)Nc1cccc(C(=O)/C=C/c2ccccc2)c1 | > 10 µM | 
13 | COc1ccc(/C=C/C(=O)c2cccc(NC(=O)Nc3ccccc3)c2)cc1 | > 10 µM | 
14 | O=C(Nc1ccc(Cl)cc1)Nc1ccc(C(=O)/C=C/c2ccc(Cl)cc2Cl)cc1 |  | Inhibition (Mus musculus [4]): 60.31%; IC50 (Falcipain 2 [2]): 2.5 µM; IC50 (Plasmodium falciparum [3]): 5 µM
15 | COc1ccc(NC(=O)Nc2ccc(C(=O)/C=C/c3cc(OC)c(OC)c(OC)c3)cc2)cc1 | > 10 µM | 
16 | COc1cc(/C=C/C(=O)c2cccc(NC(=O)Nc3ccccc3)c2)cc(OC)c1OC |  | Inhibition (Mus musculus [4]): 51.45%; IC50 (Falcipain 2 [5]): No significant effect; IC50 (Plasmodium falciparum [3]): 1.76 µM
17 | COc1ccc(NC(=O)Nc2ccc(C(=O)/C=C/c3ccc(F)cc3F)cc2)cc1 | > 10 µM | 

Row | SMILES | IC50 (Plasmodium falciparum [6]) | other results
18 | COc1ccc(/C=C/C(=O)c2ccc(NC(=O)Nc3ccc(OC)cc3)cc2)cc1 | > 10 µM | 
19 | COc1ccc(/C=C/C(=O)c2ccc(NC(=O)Nc3ccc(Cl)cc3)cc2)cc1 | > 10 µM | 
20 | COc1ccc(NC(=O)Nc2ccc(C(=O)/C=C/c3ccc(Cl)cc3Cl)cc2)cc1 | > 10 µM | 
21 | COc1ccc(NC(=O)Nc2ccc(C(=O)/C=C/c3ccc(C)cc3)cc2)cc1 | > 10 µM | 
22 | COc1cc(/C=C/C(=O)c2ccc(NC(=O)Nc3ccc(Cl)cc3)cc2)cc(OC)c1OC |  | IC50 (Falcipain 2 [2]): 1.8 µM; IC50 (Plasmodium falciparum [3]): 3 µM
23 | Cc1ccc(/C=C/C(=O)c2ccc(NC(=O)Nc3ccc(Cl)cc3)cc2)cc1 | > 10 µM | 
24 | CC(C)CC(=O)N[C@H](C(=O)N[C@H](C(=O)N[C@@H](CC(C)C)[C@@H](O)CC(=O)N[C@@H](C)C(=O)N[C@@H](CC(C)C)[C@@H](O)CC(=O)O)C(C)C)C(C)C [PEPSTATIN] |  | Inhibition (Mus musculus [1]): 91.91%
25 | O=C(Nc1ccccc1)Nc1cccc(C(=O)/C=C/c2ccc(Cl)cc2Cl)c1 |  | Inhibition (Mus musculus [4]): 60.72%; IC50 (Falcipain 2 [5]): No significant effect; IC50 (Plasmodium falciparum [3]): 2.14 µM
26 | CC(C)C[C@H](NC(=O)[C@H]1O[C@@H]1C(=O)O)C(=O)NCCCCN=C(N)N [E-64] |  | IC50 (Falcipain 2 [2]): 0.058 µM; IC50 (Plasmodium falciparum [3]): 2.5 µM
27 | O=C(Nc1ccc(Cl)cc1)Nc1ccc(C(=O)/C=C/c2ccc3c(c2)OCO3)cc1 |  | IC50 (Falcipain 2 [2]): 2.5 µM; IC50 (Plasmodium falciparum [3]): 10 µM
28 | COc1ccc(NC(=O)Nc2ccc(C(=O)/C=C/c3ccc(F)cc3)cc2)cc1 | > 10 µM | 
29 | O=C(Nc1ccc(Cl)cc1)Nc1ccc(C(=O)/C=C/c2ccc(F)cc2)cc1 | > 10 µM | 
30 | CCN(CC)CCCC(C)Nc1ccnc2cc(Cl)ccc12 (centres undefined) [CHLOROQUINE] |  | Inhibition (Mus musculus [7]): 5.15%; inhibition [8]: 86.6%
31 | COc1ccc(/C=C/C(=O)c2cccc(NC(=O)Nc3ccccc3)c2)cc1OC | > 10 µM | 
32 | O=C(Nc1ccc(Cl)cc1)Nc1ccc(C(=O)/C=C/c2ccc(F)cc2F)cc1 |  | Inhibition (Mus musculus [4]): 33.04%; IC50 (Falcipain 2 [2]): 2.6 µM; IC50 (Plasmodium falciparum [3]): 8 µM
33 | COc1ccc(/C=C/C(=O)c2ccc(NC(=O)Nc3ccc(Cl)cc3)cc2)c(OC)c1 | > 10 µM | 
34 | COc1ccc(/C=C/C(=O)c2cccc(NC(=O)Nc3ccccc3)c2)c(OC)c1 | > 10 µM | 

Now from value to compound, other results behind:

Row | IC50 (Plasmodium falciparum [6]) | SMILES | other results
35 | > 10 µM | COc1ccc(/C=C/C(=O)c2ccc(NC(=O)Nc3ccccc3)cc2)c(OC)c1 | 
36 | > 10 µM | O=C(Nc1ccccc1)Nc1ccc(C(=O)/C=C/c2ccc(Cl)cc2Cl)cc1 | 
37 | > 10 µM | O=C(Nc1ccccc1)Nc1ccc(C(=O)/C=C/c2ccc(Cl)cc2)cc1 | 
38 | > 10 µM | O=C(Nc1ccccc1)Nc1ccc(C(=O)/C=C/c2ccc3c(c2)OCO3)cc1 | 
39 | > 10 µM | O=C(Nc1ccccc1)Nc1cccc(C(=O)/C=C/c2ccc3c(c2)OCO3)c1 | 
40 | > 10 µM | COc1ccc(/C=C/C(=O)c2ccc(NC(=O)Nc3ccccc3)cc2)cc1 | 
41 | > 10 µM | O=C(Nc1ccccc1)Nc1cccc(C(=O)/C=C/c2ccc(F)cc2)c1 | 
42 | > 10 µM | COc1ccc(NC(=O)Nc2ccc(C(=O)/C=C/c3ccc4c(c3)OCO4)cc2)cc1 | 
43 | > 10 µM | O=C(Nc1ccccc1)Nc1ccc(C(=O)/C=C/c2ccc(F)cc2)cc1 | 
44 | > 10 µM | Cc1ccc(/C=C/C(=O)c2ccc(NC(=O)Nc3ccccc3)cc2)cc1 | 
45 | > 10 µM | O=C(Nc1ccccc1)Nc1ccc(C(=O)/C=C/c2ccccc2)cc1 | 
46 | > 10 µM | COc1ccc(NC(=O)Nc2ccc(C(=O)/C=C/c3ccccc3)cc2)cc1 | 
47 | > 10 µM | O=C(Nc1ccccc1)Nc1ccc(C(=O)/C=C/c2ccccn2)cc1 | 
48 | > 10 µM | O=C(Nc1ccccc1)Nc1ccc(C(=O)/C=C/c2ccc(F)cc2F)cc1 | 
49 | > 10 µM | O=C(Nc1ccccc1)Nc1cccc(C(=O)/C=C/c2ccc(Cl)cc2)c1 | 

Reference: ChEMBL document CHEMBL1141931, “Synthesis and evaluation of new antimalarial phenylurenyl chalcone derivatives” (J Med Chem, 2005)
